Assays:
FL LC dimers = details: cited from earlier work
[1] = target: T1, fluorescein-labeled WIL-FL LC dimer (WIL-FL*) (Homo sapiens, UniProt P01721, K101C); test: protease-coupled fluorescence polarization; type: biochemical
[2] = target: fluorescein-labeled WIL-FL* T46L/F49Y LC dimer (Homo sapiens, UniProt P01721, K101C/T66L); test: protease-coupled fluorescence polarization; type: biochemical; details: for increased potency compared to stabilizer 1 in the PCFP assays (up to): highest ratio across the two PCFP assays (WIL-FL* and WIL-FL* T46L/F49Y)
fluorescein-labeled WIL-FL* T46L/F49Y LC dimer, sequence (P01721 20-117 T66L/K101C): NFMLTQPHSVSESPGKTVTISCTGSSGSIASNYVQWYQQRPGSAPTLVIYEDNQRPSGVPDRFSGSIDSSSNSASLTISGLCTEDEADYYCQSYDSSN

[3] = system: unlabeled WIL-FL LC dimer; test: proteinase K sensitivity assay, single dose; type: biochemical, human; details: 10 μM stabilizer
In short: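 Unlabelled WIL-FL LC dimer (2.5 μM) was treated with test compound (10 μM) and proteinase K (50 nM) for 2 h at 37 °C. Remaining intact dimer was quantified by size-exclusion chromatography. Fold protection is the fraction of dimer remaining with compound, corrected for residual dimer in the vehicle (1% DMSO) control. Mean of ≥3 independent replicates ± 1 SD.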

[4] = target: T1, fluorescein-labeled WIL-FL LC dimer (WIL-FL*); details: previous study; cited from earlier work

T1 sequence (P01721 20-117 K101C): as the sequence (P01721 20-117 T66L/K101C) above, with L47T counted along it

## CN(C)c1ccc2nc3ccc(=[N+](C)C)cc-3sc2c1 [methylene blue]
FL LC dimers
  stabilization of FL LC dimers: do not stabilize FL LC dimers

## CCN(CC)c1ccc2c(C)c(CCNC(=O)CCc3ccccc3)c(=O)oc2c1 [Compound 16]
[1]; PCFP dose-response (Figure S3)
  maximal fluorescence polarization compared to compound 1: lower

## CCN(CC)c1ccc2c(C)c(CCNC(=O)NCc3ccc4ccccc4c3)c(=O)oc2c1 [Compound 23]
[2]
  increased potency compared to stabilizer 1 in the PCFP assays (up to): ≤ 150 fold

## CCN(CC)c1ccc2c(C)c(CCNC(=O)NCc3cccc(-c4c[nH]cn4)c3)c(=O)oc2c1 [Compound 21]
[2]
  increased potency compared to stabilizer 1 in the PCFP assays (up to): up to 56 fold

## CCN(CC)c1ccc2c(C)c(CCC(=O)NCCc3cccnc3)c(=O)oc2c1 [Compound 11]
[1]; ratio of EC50 values
  potency increase for WIL-FL* compared to stabilizer 1: 2.6 fold
[3]
  increase in fold protection for unlabeled WIL-FL compared to stabilizer 1: 0.33
[2]; ratio of EC50 values
  potency increase for WIL-FL* T46L/F49Y compared to stabilizer 1: two-fold

## O=C(O)c1cc(/N=N/c2ccc(S(=O)(=O)Nc3ccccn3)cc2)ccc1O [sulfasalazine]
FL LC dimers
  stabilization of FL LC dimers: do not stabilize FL LC dimers

## CCN(CC)c1ccc2c(C)c(CCOC(=O)NCc3ccccc3)c(=O)oc2c1 [2-(7-(diethylamino)-4-methyl-2-oxo-2H-chromen-3-yl)ethyl benzylcarbamate]
[4]
  improved potency compared to 1 in the PCFP assays: more than ten-fold

Reference: PMC8857066 (Bioorganic & medicinal chemistry letters, 2022)
